In brackets after ≈: the same amount, converted by molar mass.
How the values were obtained:
[1] = test system: Staphylococcus aureus; assay: Antimicrobial activity against Staphylococcus aureus at 512 ug/ml after 24 hrs by agar diffusion technique; assay type: functional; conditions: read-out: DIZ
Method in brief: (§1)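 Strains came from a university microbiology department. Inocula were 10⁶ CFU/mL. Mueller-Hinton agar was seeded with culture, poured 3–4 mm thick, and 10 mm cups were bored. Compounds were dissolved in DMF (10 mg/mL stock), diluted, and the solution was placed in the cups. Plates were incubated at 37 °C overnight. Inhibition zone diameter (mm) was read at 24 h.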

[2] = test system: Escherichia coli; assay: Antimicrobial activity against Escherichia coli at 128 ug/ml after 24 hrs by agar diffusion technique; assay type: functional; conditions: read-out: DIZ; method in brief: as §1
[3] = test system: Staphylococcus aureus; assay: Antimicrobial activity against Staphylococcus aureus at 4 ug/ml after 24 hrs by agar diffusion technique; assay type: functional; conditions: read-out: DIZ; method in brief: as §1
[4] = test system: Staphylococcus aureus; assay: Antimicrobial activity against Staphylococcus aureus after 24 hrs by agar diffusion technique; assay type: functional; conditions: for MIC: Staphylococcus aureus, 24 h
Method in brief: (§2)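 Agar cup diffusion on Mueller-Hinton agar seeded from 10⁶ CFU/mL suspensions, with 10 mm cups in a 3–4 mm layer. Compounds were in DMF (10 mg/mL stock) at several concentrations. Plates were incubated at 37 °C and zones measured after 24 h. MIC was taken as the intercept of the plot of log concentration against inhibition zone diameter.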

[5] = test system: Pseudomonas aeruginosa; assay: Antimicrobial activity against Pseudomonas aeruginosa at 128 ug/ml after 24 hrs by agar diffusion technique; assay type: functional; conditions: read-out: DIZ; method in brief: as §1
[6] = test system: Klebsiella pneumoniae; assay: Antimicrobial activity against Klebsiella pneumoniae after 24 hrs by agar diffusion technique; assay type: functional; conditions: for MIC: Klebsiella pneumoniae, 24 h; method in brief: as §2
[7] = test system: Pseudomonas aeruginosa; assay: Antimicrobial activity against Pseudomonas aeruginosa at 512 ug/ml after 24 hrs by agar diffusion technique; assay type: functional; conditions: read-out: DIZ; method in brief: as §1
[8] = test system: Klebsiella pneumoniae; assay: Antimicrobial activity against Klebsiella pneumoniae at 128 ug/ml after 24 hrs by agar diffusion technique; assay type: functional; conditions: read-out: DIZ; method in brief: as §1
[9] = test system: Klebsiella pneumoniae; assay: Antimicrobial activity against Klebsiella pneumoniae at 512 ug/ml after 24 hrs by agar diffusion technique; assay type: functional; conditions: read-out: DIZ; method in brief: as §1
[10] = test system: Pseudomonas aeruginosa; assay: Antimicrobial activity against Pseudomonas aeruginosa at 4 ug/ml after 24 hrs by agar diffusion technique; assay type: functional; conditions: read-out: DIZ; method in brief: as §1
[11] = test system: Escherichia coli; assay: Antimicrobial activity against Escherichia coli at 64 ug/ml after 24 hrs by agar diffusion technique; assay type: functional; conditions: read-out: DIZ; method in brief: as §1
[12] = test system: Escherichia coli; assay: Antimicrobial activity against Escherichia coli at 16 ug/ml after 24 hrs by agar diffusion technique; assay type: functional; conditions: read-out: DIZ; method in brief: as §1
[13] = test system: Pseudomonas aeruginosa; assay: Antimicrobial activity against Pseudomonas aeruginosa at 16 ug/ml after 24 hrs by agar diffusion technique; assay type: functional; conditions: read-out: DIZ; method in brief: as §1
[14] = test system: Escherichia coli; assay: Antimicrobial activity against Escherichia coli at 512 ug/ml after 24 hrs by agar diffusion technique; assay type: functional; conditions: read-out: DIZ; method in brief: as §1
[15] = test system: Klebsiella pneumoniae; assay: Antimicrobial activity against Klebsiella pneumoniae at 64 ug/ml after 24 hrs by agar diffusion technique; assay type: functional; conditions: read-out: DIZ; method in brief: as §1
[16] = test system: Staphylococcus aureus; assay: Antimicrobial activity against Staphylococcus aureus at 16 ug/ml after 24 hrs by agar diffusion technique; assay type: functional; conditions: read-out: DIZ; method in brief: as §1
[17] = test system: Staphylococcus aureus; assay: Antimicrobial activity against Staphylococcus aureus at 64 ug/ml after 24 hrs by agar diffusion technique; assay type: functional; conditions: read-out: DIZ; method in brief: as §1
[18] = test system: Pseudomonas aeruginosa; assay: Antimicrobial activity against Pseudomonas aeruginosa after 24 hrs by agar diffusion technique; assay type: functional; conditions: for MIC: Pseudomonas aeruginosa, 24 h; method in brief: as §2
[19] = Octanol-phosphate buffer partition coefficient, log D at pH 7.4 by spectrophotometry; assay type: physicochemical
Method in brief: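 Shake-flask method. A 0.2 mg/mL stock was diluted into pH 7.4 phosphate buffer and mixed with an equal volume of n-octanol, phases mutually presaturated and protected from light. Samples were vortexed 3 min, then shaken 5 h at 25 °C. Both phases were assayed by UV at 270–280 nm. D is the molar concentration ratio, octanol to aqueous.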

[20] = test system: Staphylococcus aureus; assay: Antimicrobial activity against Staphylococcus aureus at 128 ug/ml after 24 hrs by agar diffusion technique; assay type: functional; conditions: read-out: DIZ; method in brief: as §1
[21] = test system: Pseudomonas aeruginosa; assay: Antimicrobial activity against Pseudomonas aeruginosa at 64 ug/ml after 24 hrs by agar diffusion technique; assay type: functional; conditions: read-out: DIZ; method in brief: as §1
[22] = test system: Escherichia coli; assay: Antimicrobial activity against Escherichia coli at 4 ug/ml after 24 hrs by agar diffusion technique; assay type: functional; conditions: read-out: DIZ; method in brief: as §1
[23] = test system: Klebsiella pneumoniae; assay: Antimicrobial activity against Klebsiella pneumoniae at 4 ug/ml after 24 hrs by agar diffusion technique; assay type: functional; conditions: read-out: DIZ; method in brief: as §1
[24] = test system: Klebsiella pneumoniae; assay: Antimicrobial activity against Klebsiella pneumoniae at 16 ug/ml after 24 hrs by agar diffusion technique; assay type: functional; conditions: read-out: DIZ; method in brief: as §1
[25] = test system: Escherichia coli; assay: Antimicrobial activity against Escherichia coli after 24 hrs by agar diffusion technique; assay type: functional; conditions: for MIC: Escherichia coli, 24 h; method in brief: as §2

CCn1cc(C(=O)O)c(=O)c2cc(F)c(N3CCN(Cn4cnc5ccccc54)CC3)cc21
zone of inhibition at 512 µg/mL [1]: 3 mm | zone of inhibition at 128 µg/mL [2]: 7 mm | zone of inhibition at 4 µg/mL [3]: 0 mm | logMIC [4]: 2.11 | MIC [4]: 128 µg/mL (≈ 285 µM) | zone of inhibition at 128 µg/mL [5]: 0 mm | logMIC [6]: 1.15 | MIC [6]: 14 µg/mL (≈ 31.1 µM) | zone of inhibition at 512 µg/mL [7]: 15 mm | zone of inhibition at 128 µg/mL [8]: 8 mm | zone of inhibition at 512 µg/mL [9]: 20 mm | zone of inhibition at 4 µg/mL [10]: 0 mm | zone of inhibition at 64 µg/mL [11]: 6 mm | zone of inhibition at 16 µg/mL [12]: 3 mm | zone of inhibition at 16 µg/mL [13]: 0 mm | zone of inhibition at 512 µg/mL [14]: 10 mm | zone of inhibition at 64 µg/mL [15]: 3 mm | zone of inhibition at 16 µg/mL [16]: 0 mm | zone of inhibition at 64 µg/mL [17]: 0 mm | logMIC [18]: 2.11 | MIC [18]: 128 µg/mL (≈ 285 µM) | logD [19]: -0.043 | zone of inhibition at 128 µg/mL [20]: 0 mm | zone of inhibition at 64 µg/mL [21]: 0 mm | zone of inhibition at 4 µg/mL [22]: 0 mm | zone of inhibition at 4 µg/mL [23]: 0 mm | zone of inhibition at 16 µg/mL [24]: 0 mm | logMIC [25]: 0.6 | MIC [25]: 4 µg/mL (≈ 8.9 µM)

CCn1cc(C(=O)O)c(=O)c2cc(F)c(N3CCN(C=O)CC3)cc21 [4-N-FORMYL-1-PIPERAZINYL-NORFLOXACIN]
zone of inhibition at 512 µg/mL [1]: 12 mm | zone of inhibition at 128 µg/mL [2]: 4 mm | zone of inhibition at 4 µg/mL [3]: 7 mm | logMIC [4]: 0 | MIC [4]: < 1 µg/mL | zone of inhibition at 128 µg/mL [5]: 13 mm | logMIC [6]: 2.11 | MIC [6]: 128 µg/mL (≈ 369 µM) | zone of inhibition at 512 µg/mL [7]: 13 mm | zone of inhibition at 128 µg/mL [8]: 0 mm | zone of inhibition at 512 µg/mL [9]: 8 mm | zone of inhibition at 4 µg/mL [10]: 0 mm | zone of inhibition at 64 µg/mL [11]: 2 mm | zone of inhibition at 16 µg/mL [12]: 2 mm | zone of inhibition at 16 µg/mL [13]: 2 mm | zone of inhibition at 512 µg/mL [14]: 13 mm | zone of inhibition at 64 µg/mL [15]: 0 mm | zone of inhibition at 16 µg/mL [16]: 8 mm | zone of inhibition at 64 µg/mL [17]: 8 mm | logMIC [18]: 0.78 | MIC [18]: 6 µg/mL (≈ 17.3 µM) | logD [19]: 0.087 | zone of inhibition at 128 µg/mL [20]: 15 mm | zone of inhibition at 64 µg/mL [21]: 7 mm | zone of inhibition at 4 µg/mL [22]: 2 mm | zone of inhibition at 4 µg/mL [23]: 0 mm | zone of inhibition at 16 µg/mL [24]: 0 mm | logMIC [25]: 1.04 | MIC [25]: 11 µg/mL (≈ 31.7 µM)

CCn1cc(C(=O)O)c(=O)c2cc(F)c(N3CCN(CN4C(=O)c5cccc6cccc(c56)C4=O)CC3)cc21
zone of inhibition at 512 µg/mL [1]: 15 mm | zone of inhibition at 128 µg/mL [2]: 0 mm | zone of inhibition at 4 µg/mL [3]: 0 mm | logMIC [4]: 2.11 | MIC [4]: 128 µg/mL (≈ 242 µM) | zone of inhibition at 128 µg/mL [5]: 0 mm | logMIC [6]: 1.81 | MIC [6]: 64 µg/mL (≈ 121 µM) | zone of inhibition at 512 µg/mL [7]: 10 mm | zone of inhibition at 128 µg/mL [8]: 8 mm | zone of inhibition at 512 µg/mL [9]: 9 mm | zone of inhibition at 4 µg/mL [10]: 0 mm | zone of inhibition at 64 µg/mL [11]: 0 mm | zone of inhibition at 16 µg/mL [12]: 0 mm | zone of inhibition at 16 µg/mL [13]: 0 mm | zone of inhibition at 512 µg/mL [14]: 13 mm | zone of inhibition at 64 µg/mL [15]: 0 mm | zone of inhibition at 16 µg/mL [16]: 0 mm | zone of inhibition at 64 µg/mL [17]: 0 mm | logMIC [18]: 2.11 | MIC [18]: 128 µg/mL (≈ 242 µM) | logD [19]: -0.9 | zone of inhibition at 128 µg/mL [20]: 0 mm | zone of inhibition at 64 µg/mL [21]: 0 mm | zone of inhibition at 4 µg/mL [22]: 0 mm | zone of inhibition at 4 µg/mL [23]: 0 mm | zone of inhibition at 16 µg/mL [24]: 0 mm | logMIC [25]: 2.11 | MIC [25]: 128 µg/mL (≈ 242 µM)
